Activity calls are given as the source filed them. The rule behind the calls is not given here.
Key:
CREB-binding protein [1] = target: T1, CREB-binding protein (Homo sapiens, UniProt Q92793); assay: Inhibition of CBP in human MV-4-11 cells assessed as decrease in MYC expression incubated for 4 hrs measured by luminescence method; format: cell-based
[2] = target: Bromodomain-containing protein 4 (Homo sapiens, UniProt O60885); assay: Displacement of biotinylated histone H3K14 peptide ligand from human recombinant His-tagged BRD4 bromodomain-2 measured after 10 mins by TR-FRET assay
CREB-binding protein [3] = target: T1, CREB-binding protein; assay: Displacement of biotinylated histone H3K14 peptide ligand from human recombinant His-tagged CBP measured after 10 mins by TR-FRET assay
Plasma = assay: Drug uptake in plasma of C.B-17 SCID beige mouse xenografted with human MOLM16 cells at 3 to 30 mg/kg administered via oral gavage as bid for 21 days measured 2 to 24 hrs post last dose by LC-MS/MS method; format: ADME, organism-based; conditions: in vivo
Mus musculus [4] = assay: In vivo inhibition of CBP in human MOLM16 cells xenografted in C.B-17 SCID beige mouse assessed as MYC transcript levels at 3 mg/kg administered via oral gavage as bid for 21 days measured 16 hrs post last dose by real time-PCR method; format: functional; design: scale not given: the % may be the effect or the level left
Mus musculus [5] = assay: In vivo inhibition of CBP in human MOLM16 cells xenografted in C.B-17 SCID beige mouse assessed as suppression of MYC transcript levels at 30 mg/kg administered via oral gavage […] measured 2 hrs post last dose by real time-PCR method relative to control; format: functional
Summary of the method: (§1)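 MOLM-16 subcutaneous xenografts in SCID beige mice received single oral doses of 3–30 mg/kg (n=3/group). Tumors were taken at time points from 2 to 24 h. MYC transcript was measured in tumor RNA by one-step TaqMan qRT-PCR with ACTB as housekeeping gene. Results are given relative to vehicle-treated animals by the comparative Ct method.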

Cytochrome P450 1A2 = Cytochrome P450 1A2 (Homo sapiens, UniProt P05177); assay: Inhibition of CYP1A2 (unknown origin); format: ADME
[6] = Cytotoxicity against induced-Treg cells differentiated from human PBMC derived naive CD4-positive T cells assessed as effect on cell viability at 0.001 to 2 uM measured after 4 days by […] dye-based flow cytometry; conditions: 96 h
Summary of the method: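 Naïve CD4+ T cells from healthy-donor PBMC were differentiated to iTregs with anti-CD3, anti-CD28, rIL-2 (10 ng/ml) and rTGFβ in RPMI-1640 with 10% FCS. Compound was tested from 2 µM in 2-fold dilutions, with DMSO as control. Cells were harvested on day 4 and viability was scored by flow cytometry with a fixable viability dye.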

[7] = Antitumor activity against human MOLM16 cells xenografted in C.B-17 SCID beige mouse assessed as tumor growth inhibition at 3 mg/kg administered via oral gavage as bid for 21 days relative to control; format: functional; conditions: read-out: TGI
Summary of the method: (§2)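 Female C.B-17 SCID.bg mice received 5 million MOLM-16 cells s.c. in HBSS/Matrigel in the right flank. Dosing began at 130–300 mm3: oral gavage BID for 21 days in 0.5% methylcellulose, 0.2% Tween 80, n=10/group. Caliper volumes taken; %TGI computed from the area under the mixed-model spline-fitted curve per day versus vehicle.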

Mus musculus [8] = assay: In vivo inhibition of CBP in human MOLM16 cells xenografted in C.B-17 SCID beige mouse assessed as suppression of MYC transcript levels at 3 mg/kg administered via oral gavage as bid for 21 days measured 2 to 8 hrs post last dose by real time-PCR method; format: functional, organism-based
[9] = Drug uptake in tumor of C.B-17 SCID beige mouse xenografted with human MOLM16 cells at 3 to 30 mg/kg administered via oral gavage […] measured 2 to 24 hrs post last dose by LC-MS/MS method; format: ADME, organism-based, Neoplasm; conditions: in vivo
Summary of the method: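 In MOLM-16 xenograft mice given single oral doses of 3–30 mg/kg, plasma and tumor were sampled from 2 to 24 h. Tumor was homogenized in 4 volumes of water. Both matrices were extracted with acetonitrile with labetalol as internal standard and measured by LC-MS/MS. Levels were corrected for plasma protein and tissue binding to give unbound concentrations.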

[10] = Antitumor activity against human MOLM16 cells xenografted in C.B-17 SCID beige mouse assessed as tumor growth inhibition at 10 mg/kg administered via oral gavage as bid for 21 days relative to control; format: functional; conditions: read-out: TGI; summary of the method: as §2
Mus musculus [11] = assay: In vivo inhibition of CBP in human MOLM16 cells xenografted in C.B-17 SCID beige mouse assessed as suppression of MYC transcript levels at 10 mg/kg administered via oral gavage […] measured 2 hrs post last dose by real time-PCR method relative to control; format: functional; summary of the method: as §1

T1 sequence (Q92793 whole entry): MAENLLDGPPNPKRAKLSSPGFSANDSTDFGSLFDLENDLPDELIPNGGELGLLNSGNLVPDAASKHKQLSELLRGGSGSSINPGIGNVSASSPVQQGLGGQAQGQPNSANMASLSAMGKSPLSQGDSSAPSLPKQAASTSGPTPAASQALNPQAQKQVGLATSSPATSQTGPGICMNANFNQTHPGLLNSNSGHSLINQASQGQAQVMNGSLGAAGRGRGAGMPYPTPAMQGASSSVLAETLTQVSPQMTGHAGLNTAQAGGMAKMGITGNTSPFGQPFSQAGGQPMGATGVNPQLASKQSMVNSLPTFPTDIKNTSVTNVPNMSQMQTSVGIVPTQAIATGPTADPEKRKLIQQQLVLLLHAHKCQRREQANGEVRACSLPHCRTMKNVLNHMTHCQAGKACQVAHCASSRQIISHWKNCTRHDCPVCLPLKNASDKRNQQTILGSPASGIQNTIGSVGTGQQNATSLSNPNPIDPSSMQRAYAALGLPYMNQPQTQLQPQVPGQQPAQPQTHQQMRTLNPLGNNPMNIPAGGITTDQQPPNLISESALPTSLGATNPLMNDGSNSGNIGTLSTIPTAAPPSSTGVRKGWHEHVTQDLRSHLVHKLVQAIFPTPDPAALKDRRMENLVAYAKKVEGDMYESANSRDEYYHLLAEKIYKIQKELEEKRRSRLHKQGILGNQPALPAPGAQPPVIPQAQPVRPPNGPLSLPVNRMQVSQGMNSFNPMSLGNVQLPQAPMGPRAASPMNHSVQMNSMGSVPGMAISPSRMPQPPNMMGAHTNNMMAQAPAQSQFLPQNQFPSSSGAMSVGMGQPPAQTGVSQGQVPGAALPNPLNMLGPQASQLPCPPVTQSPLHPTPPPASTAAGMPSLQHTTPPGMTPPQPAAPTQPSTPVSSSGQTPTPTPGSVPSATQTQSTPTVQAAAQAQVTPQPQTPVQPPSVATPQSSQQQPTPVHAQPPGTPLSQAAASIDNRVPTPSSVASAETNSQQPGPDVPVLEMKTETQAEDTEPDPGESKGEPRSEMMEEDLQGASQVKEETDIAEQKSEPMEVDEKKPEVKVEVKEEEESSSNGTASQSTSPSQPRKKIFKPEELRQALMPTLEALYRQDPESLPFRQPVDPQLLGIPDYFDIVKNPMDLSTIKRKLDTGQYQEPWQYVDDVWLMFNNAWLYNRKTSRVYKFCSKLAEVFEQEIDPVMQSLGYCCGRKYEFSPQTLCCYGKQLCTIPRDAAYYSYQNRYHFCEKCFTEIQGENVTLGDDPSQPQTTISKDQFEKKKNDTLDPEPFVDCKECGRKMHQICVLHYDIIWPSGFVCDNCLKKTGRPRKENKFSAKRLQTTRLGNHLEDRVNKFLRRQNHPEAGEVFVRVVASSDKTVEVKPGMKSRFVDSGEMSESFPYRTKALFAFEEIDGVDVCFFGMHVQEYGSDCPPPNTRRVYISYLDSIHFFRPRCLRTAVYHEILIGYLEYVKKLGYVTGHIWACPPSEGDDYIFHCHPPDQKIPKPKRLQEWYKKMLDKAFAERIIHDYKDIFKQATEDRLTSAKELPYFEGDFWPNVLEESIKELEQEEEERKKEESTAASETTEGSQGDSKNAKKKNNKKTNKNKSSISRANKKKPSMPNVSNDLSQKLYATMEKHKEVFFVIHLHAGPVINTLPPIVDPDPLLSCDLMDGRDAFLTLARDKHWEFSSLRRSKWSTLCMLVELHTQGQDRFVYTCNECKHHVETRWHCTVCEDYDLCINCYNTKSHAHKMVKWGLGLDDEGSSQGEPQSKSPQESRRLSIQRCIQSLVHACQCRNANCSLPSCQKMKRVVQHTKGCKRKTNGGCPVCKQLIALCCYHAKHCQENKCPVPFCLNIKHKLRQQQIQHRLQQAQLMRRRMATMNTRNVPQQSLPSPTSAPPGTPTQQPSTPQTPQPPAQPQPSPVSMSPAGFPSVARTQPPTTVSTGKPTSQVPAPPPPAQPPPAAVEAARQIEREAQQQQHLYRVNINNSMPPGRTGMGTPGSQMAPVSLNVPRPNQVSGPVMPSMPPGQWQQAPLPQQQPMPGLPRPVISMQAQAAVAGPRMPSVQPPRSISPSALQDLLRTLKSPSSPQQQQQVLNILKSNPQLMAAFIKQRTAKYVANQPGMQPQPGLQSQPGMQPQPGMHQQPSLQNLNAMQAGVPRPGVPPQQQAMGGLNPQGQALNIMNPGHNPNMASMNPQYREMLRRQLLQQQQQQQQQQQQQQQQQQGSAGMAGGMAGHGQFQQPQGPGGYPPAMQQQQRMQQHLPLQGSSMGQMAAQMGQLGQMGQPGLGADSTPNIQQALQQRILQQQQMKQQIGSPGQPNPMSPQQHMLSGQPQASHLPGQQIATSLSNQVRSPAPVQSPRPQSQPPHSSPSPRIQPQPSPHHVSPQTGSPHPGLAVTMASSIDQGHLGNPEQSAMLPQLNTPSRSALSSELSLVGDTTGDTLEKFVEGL
Sequence of Cytochrome P450 1A2 (P05177 whole entry): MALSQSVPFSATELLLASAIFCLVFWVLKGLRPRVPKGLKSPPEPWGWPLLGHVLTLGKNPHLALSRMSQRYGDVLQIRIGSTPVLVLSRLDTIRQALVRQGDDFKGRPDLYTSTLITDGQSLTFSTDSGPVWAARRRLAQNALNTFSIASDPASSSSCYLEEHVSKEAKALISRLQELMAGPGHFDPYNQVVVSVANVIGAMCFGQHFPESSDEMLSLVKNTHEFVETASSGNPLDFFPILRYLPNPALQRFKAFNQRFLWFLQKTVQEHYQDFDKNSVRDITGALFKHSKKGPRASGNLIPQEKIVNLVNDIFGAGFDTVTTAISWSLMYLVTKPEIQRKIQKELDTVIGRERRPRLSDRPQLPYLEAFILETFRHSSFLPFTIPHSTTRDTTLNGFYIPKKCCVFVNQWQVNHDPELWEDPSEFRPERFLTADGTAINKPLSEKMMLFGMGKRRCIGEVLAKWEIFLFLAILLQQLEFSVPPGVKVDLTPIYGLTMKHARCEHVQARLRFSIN

Row | SMILES | EC50 (CREB-binding protein [1]) [µM] | IC50 [2] [µM] | IC50 (CREB-binding protein [3]) [µM] | Drug uptake (Plasma) | Activity (Mus musculus [4]) [%] | Imax (Mus musculus [5]) [%] | IC50 (Cytochrome P450 1A2) [µM] | Activity [6] | inhibition in vivo at 3 mg/kg [7] [%] | inhibition (Mus musculus [8]) | Drug uptake [9] | inhibition in vivo at 10 mg/kg [10] [%] | Imax (Mus musculus [11]) [%]
1 | CC(=O)N1CCc2c(c(N3CCCc4cc(-c5cnn(C)c5)c(C(F)F)cc43)nn2C2CCOCC2)C1 | 0.014 | > 20 | 0.0011 | – | – | – | – | – | – | – | – | – | –
2 | CNC(=O)N1CCc2c(c(N3CCCc4cc(-c5cnn(C)c5)c(C(F)F)cc43)nn2C2CCOCC2)C1 | – | – | – | Active | 150 | 88 | > 10 | Non-Toxic | 73 | Active | Active | 71 | 87
